Reference: ChEMBL document CHEMBL1142924, “N(6)-[(hetero)aryl/(cyclo)alkyl-carbamoyl-methoxy-phenyl]-(2-chloro)-5'-N-ethylcarboxamido-adenosines: the first example of adenosine-related structures with potent agonist activity at the human A(2B) adenosine receptor” (Bioorg Med Chem, 2007)

Assays:
Adenosine receptor A2b = molecular target: T1, Adenosine receptor A2b (Homo sapiens, UniProt P29275); assay: Agonist activity at human adenosine A2B receptor expressed in CHO cells assessed as stimulation of cAMP production; format: functional, cell-based
T1 sequence (P29275 whole entry): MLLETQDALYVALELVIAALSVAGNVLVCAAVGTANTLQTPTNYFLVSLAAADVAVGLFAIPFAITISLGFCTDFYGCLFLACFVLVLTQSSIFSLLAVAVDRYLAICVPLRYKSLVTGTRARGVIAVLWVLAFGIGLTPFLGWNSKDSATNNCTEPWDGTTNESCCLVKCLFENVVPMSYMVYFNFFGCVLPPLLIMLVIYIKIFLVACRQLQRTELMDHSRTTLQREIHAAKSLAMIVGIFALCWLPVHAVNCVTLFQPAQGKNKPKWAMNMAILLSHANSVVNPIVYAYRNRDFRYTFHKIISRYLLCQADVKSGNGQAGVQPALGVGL
In short: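 CHO cells stably expressing human A2B, grown in DMEM/F12 with 10% serum and G418, trypsinized and pelleted. 1 × 10⁶ cells/assay preincubated 10 min at 37 °C with adenosine deaminase 2 IU/mL and Ro 20-1724. Ligands at 1 nM–10 µM added for 5 min, stopped with cold 6% TCA, ether-extracted. cAMP read by [³H]cAMP competition protein binding. EC50 from sigmoid non-linear regression; 3–4 experiments in duplicate.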

Adenosine receptor A3 = molecular target: T2, Adenosine receptor A3 (Homo sapiens, UniProt P0DMS8); assay: Displacement of [125I]ABMECA from human adenosine A3 receptor expressed in CHO cells
T2 sequence (P0DMS8 whole entry): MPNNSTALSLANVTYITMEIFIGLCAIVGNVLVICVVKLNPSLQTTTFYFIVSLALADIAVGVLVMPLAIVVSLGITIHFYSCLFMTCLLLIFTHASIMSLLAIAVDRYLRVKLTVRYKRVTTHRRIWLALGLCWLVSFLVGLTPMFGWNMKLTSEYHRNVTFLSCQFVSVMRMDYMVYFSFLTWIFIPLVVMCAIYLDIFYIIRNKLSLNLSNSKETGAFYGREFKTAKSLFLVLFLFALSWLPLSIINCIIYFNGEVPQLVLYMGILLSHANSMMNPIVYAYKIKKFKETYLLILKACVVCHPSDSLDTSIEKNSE

Adenosine receptor A2a = Adenosine receptor A2a (Homo sapiens, UniProt P29274); assay: Displacement of [3H]CGS-21680 from human adenosine A2A receptor expressed in CHO cells; format: cell-based; set-up: concentration or dose not given beside the values
Adenosine receptor A1 = molecular target: T3, Adenosine receptor A1 (Homo sapiens, UniProt P30542); assay: Displacement of [3H]CHA from human adenosine A1 receptor expressed in CHO cells; format: cell-based
T3 sequence (P30542 whole entry): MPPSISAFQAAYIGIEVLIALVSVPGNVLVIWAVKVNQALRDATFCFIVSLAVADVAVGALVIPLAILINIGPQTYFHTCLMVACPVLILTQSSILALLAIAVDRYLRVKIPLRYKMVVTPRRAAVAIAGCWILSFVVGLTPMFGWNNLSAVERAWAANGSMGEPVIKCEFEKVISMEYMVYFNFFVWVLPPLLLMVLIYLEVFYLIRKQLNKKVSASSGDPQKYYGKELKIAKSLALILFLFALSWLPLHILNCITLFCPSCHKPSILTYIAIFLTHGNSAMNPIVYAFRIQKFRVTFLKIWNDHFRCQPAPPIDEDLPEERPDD
In short: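 Human A1 in CHO cell membranes, pretreated with adenosine deaminase 2 IU/mL for 30 min at 37 °C. 50 µg protein per assay incubated with 1 nM [³H]CHA and 6–8 agonist concentrations in 50 mM Tris-HCl pH 7.4 for 150 min at 25 °C. Nonspecific binding defined by 10 µM CHA. Separated by GF/B filtration, counted by scintillation. Ki from IC50 via Cheng–Prusoff.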

Chain of Adenosine receptor A2a (P29274 whole entry): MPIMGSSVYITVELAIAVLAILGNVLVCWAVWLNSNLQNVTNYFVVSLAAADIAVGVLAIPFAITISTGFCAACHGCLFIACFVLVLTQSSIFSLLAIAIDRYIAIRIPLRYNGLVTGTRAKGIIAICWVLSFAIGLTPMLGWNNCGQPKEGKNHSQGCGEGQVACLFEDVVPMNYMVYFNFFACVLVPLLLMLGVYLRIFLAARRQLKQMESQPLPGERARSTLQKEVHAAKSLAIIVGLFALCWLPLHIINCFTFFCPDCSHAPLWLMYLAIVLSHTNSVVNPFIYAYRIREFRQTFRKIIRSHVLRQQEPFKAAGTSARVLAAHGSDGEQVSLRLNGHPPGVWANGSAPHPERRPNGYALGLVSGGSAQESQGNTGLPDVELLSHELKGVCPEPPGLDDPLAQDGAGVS

Row | Structure (SMILES) | EC50 (Adenosine receptor A2b) [nM] | Ki (Adenosine receptor A3) [nM] | Activity (Adenosine receptor A2a) [%] | Ki (Adenosine receptor A2a) [nM] | Ki (Adenosine receptor A1) [nM]
1 | CCNC(=O)[C@H]1O[C@@H](n2cnc3c(Nc4ccc(OCC(=O)Nc5ccc(C(C)(C)C)cc5)cc4)ncnc32)[C@H](O)[C@@H]1O | 16.4 | 40.2 | 1 | > 1000 | 18.6
2 | CCNC(=O)[C@H]1O[C@@H](n2cnc3c(Nc4ccc(OCC(=O)Nc5ccccc5)cc4)nc(Cl)nc32)[C@H](O)[C@@H]1O | 42.6 | 107 | 36 | > 1000 | 30.5
3 | CCNC(=O)[C@H]1O[C@@H](n2cnc3c(Nc4ccc(OCC(=O)Nc5ccc(N6CCOCC6)cc5)cc4)ncnc32)[C@H](O)[C@@H]1O | 300 | 320 | 1 | > 1000 | 77.5
4 | CCNC(=O)[C@H]1O[C@@H](n2cnc3c(Nc4ccc(OCC(=O)Nc5ccc(OC)cc5)cc4)nc(Cl)nc32)[C@H](O)[C@@H]1O | 360 | 101 | 27 | > 1000 | 50.4
5 | CCNC(=O)[C@H]1O[C@@H](n2cnc3c(Nc4ccc(OCC(=O)Nc5cc(OC)cc(OC)c5)cc4)ncnc32)[C@H](O)[C@@H]1O | 53.6 | 78.6 | 13 | > 1000 | 15.3
6 | CCNC(=O)[C@H]1O[C@@H](n2cnc3c(Nc4ccc(OCC(=O)NC5CCCCC5)cc4)ncnc32)[C@H](O)[C@@H]1O | 315 | 72.5 | 40 | > 1000 | 16.2
7 | CCNC(=O)[C@H]1O[C@@H](n2cnc3c(Nc4ccc(OCC(=O)Nc5ccc6c(c5)OCO6)cc4)ncnc32)[C@H](O)[C@@H]1O | 35.5 | 81.4 | 5 | > 1000 | 8.4
8 | CCNC(=O)[C@H]1O[C@@H](n2cnc3c(Nc4ccc(OCC(=O)Nc5ccc(OC)c(OC)c5)cc4)ncnc32)[C@H](O)[C@@H]1O | 45.4 | 53.2 | 30 | > 1000 | 7.7
9 | CCNC(=O)[C@H]1O[C@@H](n2cnc3c(Nc4ccc(OCC(=O)NC5CCCCC5)cc4)nc(Cl)nc32)[C@H](O)[C@@H]1O | 302 | 95.8 | 46 | > 1000 | 30.8

More lines, now with the values ahead:

Row | EC50 (Adenosine receptor A2b) [nM] | Ki (Adenosine receptor A3) [nM] | Activity (Adenosine receptor A2a) [%] | Ki (Adenosine receptor A2a) [nM] | Ki (Adenosine receptor A1) [nM] | Structure (SMILES)
10 | 15.2 | 72.3 | 48 | > 1000 | 2.3 | CCNC(=O)[C@H]1O[C@@H](n2cnc3c(Nc4ccc(OCC(=O)Nc5ccc(F)cc5)cc4)ncnc32)[C@H](O)[C@@H]1O
11 | 240 | 65.4 | 1 | > 1000 | 28.3 | CCNC(=O)[C@H]1O[C@@H](n2cnc3c(Nc4ccc(OCC(=O)NCc5ccc(OC)cc5)cc4)ncnc32)[C@H](O)[C@@H]1O
12 | 32.3 | 42.3 | 37 | > 1000 | 11.2 | CCNC(=O)[C@H]1O[C@@H](n2cnc3c(Nc4ccc(OCC(=O)Nc5ccncc5)cc4)ncnc32)[C@H](O)[C@@H]1O
13 | 107 | 115 | 1 | > 1000 | 31.6 | CCNC(=O)[C@H]1O[C@@H](n2cnc3c(Nc4ccc(OCC(=O)Nc5ccccc5C(F)(F)F)cc4)ncnc32)[C@H](O)[C@@H]1O
14 | 175 | 75.7 | 49 | > 1000 | 22.6 | CCNC(=O)[C@H]1O[C@@H](n2cnc3c(Nc4ccc(OCC(=O)NCc5ccccc5)cc4)nc(Cl)nc32)[C@H](O)[C@@H]1O
15 | 150 | 82.7 | 49 | > 1000 | 20.4 | CCNC(=O)[C@H]1O[C@@H](n2cnc3c(Nc4ccc(OCC(=O)NCc5ccccc5)cc4)ncnc32)[C@H](O)[C@@H]1O
16 | 7.3 | 38.4 | 45 | > 1000 | 8.5 | CCNC(=O)[C@H]1O[C@@H](n2cnc3c(Nc4ccc(OCC(=O)Nc5ccccc5)cc4)ncnc32)[C@H](O)[C@@H]1O
17 | 12.3 | 34.2 | 35 | > 1000 | 3.1 | CCNC(=O)[C@H]1O[C@@H](n2cnc3c(Nc4ccc(OCC(=O)Nc5ccc(Cl)cc5)cc4)ncnc32)[C@H](O)[C@@H]1O
18 | 32.4 | 25.3 | 42 | > 1000 | 4.7 | CCNC(=O)[C@H]1O[C@@H](n2cnc3c(Nc4ccc(OCC(=O)Nc5ccc(OC)cc5)cc4)ncnc32)[C@H](O)[C@@H]1O
19 | 30.2 | 85.2 | 28 | > 1000 | 5.2 | CCNC(=O)[C@H]1O[C@@H](n2cnc3c(Nc4ccc(OCC(=O)Nc5ccc(I)cc5)cc4)ncnc32)[C@H](O)[C@@H]1O
20 | 10.5 | 36.4 | 26 | > 1000 | 3.5 | CCNC(=O)[C@H]1O[C@@H](n2cnc3c(Nc4ccc(OCC(=O)Nc5ccc(Br)cc5)cc4)ncnc32)[C@H](O)[C@@H]1O
